The values that follow come from ChEMBL document CHEMBL5678818, “Discovery of potent SOS1 inhibitors that block RAS activation via disruption of the RAS-SOS1 interaction” (Proc Natl Acad Sci U S A, 2019).

Calls of active or inactive are those of the source. The calls are words filed in the database; no cut-off is given here.

Assay [1] deals with Serine/threonine-protein kinase WNK4 (Homo sapiens) (UniProt Q96J92). As to the kind of experiment: Inhibition of WNK4 (unknown origin) assessed as residual activity at 1000 nM by KINOMEscan analysis relative to control.
Assay [2] concerns the target Serine/threonine-protein kinase OSR1 (Homo sapiens) (UniProt O95747). As to the kind of experiment: Inhibition of OSR1 (unknown origin) assessed as residual activity at 100 nM by KINOMEscan analysis relative to control.
Assay [3] has as its system Tyrosine-protein kinase ABL1 (Homo sapiens), P00519 [M351T]. As to the kind of experiment: Inhibition of phosphorylated ABL1 M351T mutant (unknown origin) assessed as residual activity at 100 nM by KINOMEscan analysis relative to control.
Assay [4] has as its target Vascular endothelial growth factor receptor 1 (Homo sapiens) (UniProt P17948). As to the kind of experiment: Inhibition of FLT1 (unknown origin) assessed as residual activity at 100 nM by KINOMEscan analysis relative to control.
In assay [5] the target is T1, Serine/threonine-protein kinase DCLK2 (Homo sapiens) (UniProt Q8N568).
T1 sequence (whole entry): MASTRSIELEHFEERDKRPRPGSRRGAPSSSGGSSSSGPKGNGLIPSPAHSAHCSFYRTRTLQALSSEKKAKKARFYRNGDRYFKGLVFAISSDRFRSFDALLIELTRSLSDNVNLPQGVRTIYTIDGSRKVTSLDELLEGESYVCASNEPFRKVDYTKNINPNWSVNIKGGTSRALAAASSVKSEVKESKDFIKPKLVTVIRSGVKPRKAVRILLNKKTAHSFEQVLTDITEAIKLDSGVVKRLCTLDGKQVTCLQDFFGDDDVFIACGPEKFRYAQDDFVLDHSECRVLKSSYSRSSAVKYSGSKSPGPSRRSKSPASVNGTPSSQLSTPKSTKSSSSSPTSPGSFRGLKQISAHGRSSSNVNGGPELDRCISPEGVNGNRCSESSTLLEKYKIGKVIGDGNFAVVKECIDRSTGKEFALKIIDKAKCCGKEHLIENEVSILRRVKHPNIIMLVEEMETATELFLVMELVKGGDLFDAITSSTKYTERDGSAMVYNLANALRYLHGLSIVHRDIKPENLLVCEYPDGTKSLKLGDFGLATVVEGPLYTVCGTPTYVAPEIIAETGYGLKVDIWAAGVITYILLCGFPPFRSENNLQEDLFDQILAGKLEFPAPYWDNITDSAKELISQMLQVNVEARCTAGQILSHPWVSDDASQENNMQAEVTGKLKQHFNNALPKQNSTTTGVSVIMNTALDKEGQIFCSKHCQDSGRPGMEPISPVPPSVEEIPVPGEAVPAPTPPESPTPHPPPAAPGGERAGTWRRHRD
The experiment in a line: Inhibition of DCAMKL2 (unknown origin) assessed as residual activity at 100 nM by KINOMEscan analysis relative to control.

Assay [6] addresses Serine/threonine-protein kinase MRCK alpha (Homo sapiens) (UniProt Q5VT25). The experiment in a line: Inhibition of MRCKA (unknown origin) assessed as residual activity at 100 nM by KINOMEscan analysis relative to control.
Assay [7] concerns the target T2, Serine/threonine-protein kinase BRSK2 (Homo sapiens) (UniProt Q8IWQ3).
T2 sequence (whole entry): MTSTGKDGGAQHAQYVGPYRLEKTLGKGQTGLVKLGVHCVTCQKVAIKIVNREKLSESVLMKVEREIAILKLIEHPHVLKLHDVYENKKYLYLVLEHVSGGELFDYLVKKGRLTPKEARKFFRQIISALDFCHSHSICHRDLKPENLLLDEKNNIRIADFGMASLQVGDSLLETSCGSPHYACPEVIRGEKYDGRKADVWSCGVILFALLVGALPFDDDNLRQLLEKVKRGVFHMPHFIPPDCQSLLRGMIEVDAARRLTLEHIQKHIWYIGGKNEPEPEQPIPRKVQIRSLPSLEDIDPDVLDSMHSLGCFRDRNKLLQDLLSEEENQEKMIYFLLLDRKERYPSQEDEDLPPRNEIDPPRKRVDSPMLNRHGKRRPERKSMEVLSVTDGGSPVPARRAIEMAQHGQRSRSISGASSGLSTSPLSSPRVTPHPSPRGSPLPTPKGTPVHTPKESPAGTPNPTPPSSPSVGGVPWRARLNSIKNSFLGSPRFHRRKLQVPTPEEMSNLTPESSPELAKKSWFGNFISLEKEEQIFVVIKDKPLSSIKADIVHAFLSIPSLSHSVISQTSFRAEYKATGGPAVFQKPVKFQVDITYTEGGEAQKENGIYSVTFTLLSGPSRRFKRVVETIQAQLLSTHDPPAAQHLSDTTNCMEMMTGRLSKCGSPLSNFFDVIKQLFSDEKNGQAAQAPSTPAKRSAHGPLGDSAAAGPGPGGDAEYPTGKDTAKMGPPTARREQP
As to the kind of experiment: Inhibition of BRSK2 (unknown origin) assessed as residual activity at 100 nM by KINOMEscan analysis relative to control.

For assay [8], the target named is Fibroblast growth factor receptor 3 (Homo sapiens) (UniProt P22607). The experiment in a line: Inhibition of FGFR3 (unknown origin) assessed as residual activity at 100 nM by KINOMEscan analysis relative to control.
For assay [9], the target named is Serine/threonine-protein kinase/endoribonuclease IRE1 (Homo sapiens) (UniProt O75460). The experiment in a line: Inhibition of ERN1 (unknown origin) assessed as residual activity at 100 nM by KINOMEscan analysis relative to control.
For assay [10], the target named is Serine/threonine-protein kinase pim-1 (Homo sapiens) (UniProt P11309). The experiment in a line: Inhibition of PIM1 (unknown origin) assessed as residual activity at 100 nM by KINOMEscan analysis relative to control.
Assay [11] addresses Calcium/calmodulin-dependent protein kinase type II subunit alpha (Homo sapiens) (UniProt Q9UQM7). The experiment in a line: Inhibition of CAMK2A (unknown origin) assessed as residual activity at 100 nM by KINOMEscan analysis relative to control.
For the next assay, the system named is K562. As to the kind of experiment: Effect on total ERK level in human K562 cells incubated for 60 mins by HTRF analysis. Format: functional, cell-based. In outline: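 K-562 cells (wild-type KRAS) were sourced from ATCC. Cells were incubated with compound for 60 min, and total ERK was quantified alongside pERK.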

Chain of Vascular endothelial growth factor receptor 1 (Homo sapiens) (P17948 whole entry): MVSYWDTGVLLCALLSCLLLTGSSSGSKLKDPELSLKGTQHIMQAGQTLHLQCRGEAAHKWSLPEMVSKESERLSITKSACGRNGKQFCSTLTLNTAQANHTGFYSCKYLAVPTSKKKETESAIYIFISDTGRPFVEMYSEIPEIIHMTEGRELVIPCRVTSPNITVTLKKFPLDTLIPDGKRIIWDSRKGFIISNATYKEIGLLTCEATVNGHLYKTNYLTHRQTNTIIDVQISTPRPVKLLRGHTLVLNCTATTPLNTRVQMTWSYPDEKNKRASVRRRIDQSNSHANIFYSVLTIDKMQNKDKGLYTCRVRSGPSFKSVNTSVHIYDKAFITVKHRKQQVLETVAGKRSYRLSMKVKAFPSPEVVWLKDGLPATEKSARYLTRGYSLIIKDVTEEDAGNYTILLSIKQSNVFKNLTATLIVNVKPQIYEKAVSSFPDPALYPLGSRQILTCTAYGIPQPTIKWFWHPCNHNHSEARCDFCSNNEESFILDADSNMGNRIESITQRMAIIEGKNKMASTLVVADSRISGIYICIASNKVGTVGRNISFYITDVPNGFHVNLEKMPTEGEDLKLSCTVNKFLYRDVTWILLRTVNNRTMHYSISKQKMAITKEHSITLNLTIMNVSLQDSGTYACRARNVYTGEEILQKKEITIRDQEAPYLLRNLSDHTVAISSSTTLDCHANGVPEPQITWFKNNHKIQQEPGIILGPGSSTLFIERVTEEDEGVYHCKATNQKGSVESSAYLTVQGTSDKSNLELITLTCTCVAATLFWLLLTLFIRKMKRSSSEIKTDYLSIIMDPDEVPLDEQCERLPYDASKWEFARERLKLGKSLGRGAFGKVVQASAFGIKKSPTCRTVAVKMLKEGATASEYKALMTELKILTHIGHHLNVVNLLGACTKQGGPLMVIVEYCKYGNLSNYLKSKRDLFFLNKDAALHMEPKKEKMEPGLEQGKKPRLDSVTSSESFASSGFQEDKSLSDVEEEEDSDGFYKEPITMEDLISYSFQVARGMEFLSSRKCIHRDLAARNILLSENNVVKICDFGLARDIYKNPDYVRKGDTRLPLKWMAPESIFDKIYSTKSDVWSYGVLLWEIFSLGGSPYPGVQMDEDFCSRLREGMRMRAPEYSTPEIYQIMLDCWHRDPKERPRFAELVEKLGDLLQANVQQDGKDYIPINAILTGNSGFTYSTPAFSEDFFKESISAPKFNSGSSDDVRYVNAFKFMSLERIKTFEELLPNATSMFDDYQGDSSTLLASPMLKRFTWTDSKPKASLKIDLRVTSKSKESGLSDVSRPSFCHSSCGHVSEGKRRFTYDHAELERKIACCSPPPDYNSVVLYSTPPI
Chain of Serine/threonine-protein kinase pim-1 (Homo sapiens) (P11309 whole entry, looked up): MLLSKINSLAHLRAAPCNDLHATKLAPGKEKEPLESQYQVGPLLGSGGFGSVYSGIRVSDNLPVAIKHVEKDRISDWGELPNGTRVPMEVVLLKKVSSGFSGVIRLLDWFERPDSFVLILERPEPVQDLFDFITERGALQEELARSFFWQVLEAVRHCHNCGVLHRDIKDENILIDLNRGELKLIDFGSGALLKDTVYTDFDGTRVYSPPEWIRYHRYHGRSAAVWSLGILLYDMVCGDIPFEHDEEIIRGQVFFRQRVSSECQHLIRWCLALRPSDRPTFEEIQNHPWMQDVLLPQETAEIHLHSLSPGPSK
Chain of Serine/threonine-protein kinase OSR1 (Homo sapiens) (O95747 whole entry, looked up): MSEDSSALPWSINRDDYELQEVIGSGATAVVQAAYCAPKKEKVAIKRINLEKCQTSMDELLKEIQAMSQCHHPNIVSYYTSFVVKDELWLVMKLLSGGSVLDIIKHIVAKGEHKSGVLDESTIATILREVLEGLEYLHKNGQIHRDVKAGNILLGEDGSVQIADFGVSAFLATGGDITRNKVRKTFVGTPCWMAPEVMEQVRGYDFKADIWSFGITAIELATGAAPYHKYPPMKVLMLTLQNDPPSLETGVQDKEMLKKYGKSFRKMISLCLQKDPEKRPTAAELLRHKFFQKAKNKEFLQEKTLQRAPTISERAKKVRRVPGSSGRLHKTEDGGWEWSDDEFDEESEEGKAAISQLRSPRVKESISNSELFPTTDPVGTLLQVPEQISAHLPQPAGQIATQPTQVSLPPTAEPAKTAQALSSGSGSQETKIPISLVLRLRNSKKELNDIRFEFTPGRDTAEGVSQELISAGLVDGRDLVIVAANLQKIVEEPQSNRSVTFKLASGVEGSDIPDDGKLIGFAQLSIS
Chain of Serine/threonine-protein kinase MRCK alpha (Homo sapiens) (Q5VT25 whole entry): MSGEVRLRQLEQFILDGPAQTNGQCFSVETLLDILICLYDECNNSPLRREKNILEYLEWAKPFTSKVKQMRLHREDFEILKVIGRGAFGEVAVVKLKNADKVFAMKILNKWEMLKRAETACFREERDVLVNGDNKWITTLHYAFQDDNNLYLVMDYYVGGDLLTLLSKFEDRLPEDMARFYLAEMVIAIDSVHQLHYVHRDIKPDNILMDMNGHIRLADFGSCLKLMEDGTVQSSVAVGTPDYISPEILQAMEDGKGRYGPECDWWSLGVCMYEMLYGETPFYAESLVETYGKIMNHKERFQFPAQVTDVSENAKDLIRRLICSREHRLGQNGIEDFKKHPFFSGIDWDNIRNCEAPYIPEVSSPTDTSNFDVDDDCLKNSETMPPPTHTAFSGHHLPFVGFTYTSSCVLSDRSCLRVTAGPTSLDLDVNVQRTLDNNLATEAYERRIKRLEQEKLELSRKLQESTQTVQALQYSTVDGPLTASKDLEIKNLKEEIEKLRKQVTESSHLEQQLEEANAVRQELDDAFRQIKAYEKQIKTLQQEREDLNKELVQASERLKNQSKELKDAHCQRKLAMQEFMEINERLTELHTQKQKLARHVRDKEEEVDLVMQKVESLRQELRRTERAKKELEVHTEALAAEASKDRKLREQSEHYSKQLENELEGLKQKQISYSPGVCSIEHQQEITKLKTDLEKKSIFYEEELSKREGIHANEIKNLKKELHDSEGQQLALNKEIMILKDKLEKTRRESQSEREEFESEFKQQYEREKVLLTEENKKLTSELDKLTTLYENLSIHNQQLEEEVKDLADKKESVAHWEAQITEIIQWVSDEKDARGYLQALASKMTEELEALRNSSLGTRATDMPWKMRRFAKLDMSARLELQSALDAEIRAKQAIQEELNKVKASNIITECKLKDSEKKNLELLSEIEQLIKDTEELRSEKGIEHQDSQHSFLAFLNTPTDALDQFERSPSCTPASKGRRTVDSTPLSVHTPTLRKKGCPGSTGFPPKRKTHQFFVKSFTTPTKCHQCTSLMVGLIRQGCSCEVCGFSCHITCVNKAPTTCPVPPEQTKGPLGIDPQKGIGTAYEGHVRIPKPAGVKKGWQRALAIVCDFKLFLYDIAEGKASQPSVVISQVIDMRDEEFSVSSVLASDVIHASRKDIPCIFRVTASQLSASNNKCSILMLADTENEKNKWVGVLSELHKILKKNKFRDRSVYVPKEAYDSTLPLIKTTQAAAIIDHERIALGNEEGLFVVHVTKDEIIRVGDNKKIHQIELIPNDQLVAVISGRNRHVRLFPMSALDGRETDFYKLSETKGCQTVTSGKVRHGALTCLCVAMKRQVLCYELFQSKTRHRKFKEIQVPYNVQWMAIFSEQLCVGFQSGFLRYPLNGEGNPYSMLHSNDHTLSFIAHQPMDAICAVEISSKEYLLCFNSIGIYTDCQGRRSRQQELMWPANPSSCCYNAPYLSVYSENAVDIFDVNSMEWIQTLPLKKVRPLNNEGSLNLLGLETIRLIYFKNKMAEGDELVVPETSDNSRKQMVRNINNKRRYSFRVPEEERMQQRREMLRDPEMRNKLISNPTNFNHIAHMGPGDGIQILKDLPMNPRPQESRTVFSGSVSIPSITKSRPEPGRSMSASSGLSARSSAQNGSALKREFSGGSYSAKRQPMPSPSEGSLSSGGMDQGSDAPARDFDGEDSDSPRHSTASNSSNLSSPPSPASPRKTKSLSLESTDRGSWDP
Chain of Fibroblast growth factor receptor 3 (Homo sapiens) (P22607 23-806 limits assumed): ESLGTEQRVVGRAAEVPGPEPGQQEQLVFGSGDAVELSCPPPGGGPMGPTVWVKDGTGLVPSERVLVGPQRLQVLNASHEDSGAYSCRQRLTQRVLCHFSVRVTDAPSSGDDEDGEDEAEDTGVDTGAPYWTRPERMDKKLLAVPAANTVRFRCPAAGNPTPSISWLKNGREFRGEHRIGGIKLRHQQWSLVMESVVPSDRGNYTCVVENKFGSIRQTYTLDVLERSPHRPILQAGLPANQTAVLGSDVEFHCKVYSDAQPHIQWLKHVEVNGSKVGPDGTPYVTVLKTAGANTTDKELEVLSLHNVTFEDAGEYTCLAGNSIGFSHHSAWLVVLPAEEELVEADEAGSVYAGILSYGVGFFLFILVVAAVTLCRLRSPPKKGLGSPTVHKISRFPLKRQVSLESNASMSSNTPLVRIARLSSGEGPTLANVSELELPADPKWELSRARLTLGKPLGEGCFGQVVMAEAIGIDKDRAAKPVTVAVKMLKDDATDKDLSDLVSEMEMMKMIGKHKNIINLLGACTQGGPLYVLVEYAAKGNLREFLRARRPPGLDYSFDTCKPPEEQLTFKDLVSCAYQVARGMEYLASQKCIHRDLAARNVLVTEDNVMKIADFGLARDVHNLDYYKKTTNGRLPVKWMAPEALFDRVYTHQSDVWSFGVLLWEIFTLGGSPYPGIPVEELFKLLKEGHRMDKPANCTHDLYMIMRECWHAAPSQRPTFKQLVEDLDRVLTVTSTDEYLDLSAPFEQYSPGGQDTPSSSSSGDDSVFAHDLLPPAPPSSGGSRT

Take `COc1cc2nc(C)nc(N[C@H](C)c3cccc(-c4cn[nH]c4)c3)c2cc1OC`: the Activity in assay [1] was found to be 100%.
For the compound `COc1cc2ncnc(N[C@H](C)c3cccc4ccccc34)c2cc1OC`, the Activity was 89% in assay [2]; 100% in assay [3]; 93% in assay [4]; 82% in assay [5]; 14% in assay [6]; 100% in assay [7]. Moreover, the Activity in [8] was found to be 72%; in assay [9], 96%; in assay [10] it was 89%; in assay [11], 96%.
`CNCc1ccccc1-c1csc([C@@H](C)Nc2nc(C)nc3cc(OC)c(OC)cc23)c1` [BAY-293]: in the assay on K562, the outcome was inactive.
